Reference: ChEMBL document CHEMBL2384903, “Highly efficient biocompatible neuroprotectants with dual activity as antioxidants and P2Y receptor agonists” (J Med Chem, 2013)
The source made the active and inactive calls. The rule behind the calls is not given here.

What was measured:
[1] = Antioxidant activity assessed as free radical scavenging activity after 7 mins by ABTS radical cation decolorization assay; format: functional
How it was run: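 ABTS•+ is made from 7 mM ABTS and 2.45 mM persulfate (final), left in the dark at RT for 12–16 h, then diluted in water pH 7.4 to A734 0.80. It is mixed with compound or Trolox standard (final 0–60 μM), and A734 is read at exactly 7 min. Percent inhibition is plotted against concentration, with solvent blanks. Each run is done at least three times, in triplicate.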

PC-12 [2] = test: Antioxidant activity in rat PC12 cells assessed as inhibition of Fe2+-induced ROS production after 1 hr by DCFH-DA staining-based fluorometric analysis; format: functional, cell-based
How it was run: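 PC12 cells grown in DMEM, seeded 24 h. Loaded with DCFH-DA (ethanol stock diluted 100-fold in PBS) for 20 min, then probe removed. Nucleotides added at final 0.2–200 μM, and oxidation started with FeSO4 at final 0.16 μM. Fluorescence at 485/530 nm read during 1 h at 37 °C. […] Mean ± SD of two experiments.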

[3] = Antioxidant activity assessed as inhibiton of Fe2+-induced Fenton reaction-mediated hydroxyl radical formation from H2O2 measured for 150 secs by ESR analysis in presence of DMPO; format: functional
How it was run: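 Spin-trap ESR run at room temperature, final volume 100 μL. 5–500 μM compound is combined with ammonium iron(II) sulfate (1 mM stock) and Tris pH 7.4. After 30 s mixing, DMPO (100 mM stock) and H2O2 (100 mM stock) are added, with final pH 7.2–7.4. Spectrum is recorded 150 s after H2O2 at 9.76 GHz, 6.35 mW. Mean ± SD of three experiments.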

P2Y purinoceptor 1 [4] = molecular target: P2Y purinoceptor 1 (Homo sapiens, UniProt P47900); test: Agonist activity at human GFP-tagged P2Y1R transfected in human 1321N1 cells assessed as induction of intracellular calcium mobilization by fluorescence assay; format: functional, cell-based
Sequence of P2Y purinoceptor 1 (Homo sapiens, UniProt P47900) (P47900 whole entry): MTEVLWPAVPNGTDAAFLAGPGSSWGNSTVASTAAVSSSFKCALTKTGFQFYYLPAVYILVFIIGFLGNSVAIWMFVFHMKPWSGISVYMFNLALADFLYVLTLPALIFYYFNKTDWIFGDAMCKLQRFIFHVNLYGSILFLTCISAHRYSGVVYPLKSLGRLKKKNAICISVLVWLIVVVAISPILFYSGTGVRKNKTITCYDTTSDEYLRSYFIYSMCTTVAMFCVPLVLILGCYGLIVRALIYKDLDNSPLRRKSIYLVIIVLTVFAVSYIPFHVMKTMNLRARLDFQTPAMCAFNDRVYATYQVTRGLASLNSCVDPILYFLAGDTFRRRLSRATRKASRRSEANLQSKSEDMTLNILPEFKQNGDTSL

PC-12 [5] = test: Cytotoxicity against rat PC12 cells assessed as cell viability up to 200 uM after 48 hrs by MTT assay; format: cell-based; settings: pc-12, 48 h
How it was run: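 PC12 cells were exposed to compounds at various concentrations up to 200 μM for 48 h, and viability was measured by MTT assay.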

[6] = Neuroprotective activity in rat primary cortical neurons assessed as decrease in FeSO4-induced oxidative stress measured cell vitality at 1 uM after 24 hrs by MTT assay relative to control; format: functional, cell-based; set-up: scale not given: the % may be the effect or the level left; settings: Cerebral cortex neuron
How it was run: (§1)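 Cortical neurons came from 1-day-old rat brain, were trypsin-dissociated and plated on polyornithine. They were grown in serum-free DMEM/F12 with B-27, then Ara-C treated for 48 h. Cells were treated with 0.01−5 μM nucleotide before FeSO4 (3 μM final) for 24 h. MTT 1 mg/mL was applied for 2 h at 37 °C, formazan dissolved in DMSO, absorbance read at 550 nm. Viability was expressed relative to vehicle control, mean ± SD of three independent experiments in triplicate.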

P2Y purinoceptor 11 = molecular target: T1, P2Y purinoceptor 11 (Homo sapiens, UniProt Q96G91); test: Agonist activity at human GFP-tagged P2Y11R transfected in human 1321N1 cells assessed as induction of intracellular calcium mobilization by fluorescence assay; format: functional, cell-based
T1 sequence (Q96G91 whole entry): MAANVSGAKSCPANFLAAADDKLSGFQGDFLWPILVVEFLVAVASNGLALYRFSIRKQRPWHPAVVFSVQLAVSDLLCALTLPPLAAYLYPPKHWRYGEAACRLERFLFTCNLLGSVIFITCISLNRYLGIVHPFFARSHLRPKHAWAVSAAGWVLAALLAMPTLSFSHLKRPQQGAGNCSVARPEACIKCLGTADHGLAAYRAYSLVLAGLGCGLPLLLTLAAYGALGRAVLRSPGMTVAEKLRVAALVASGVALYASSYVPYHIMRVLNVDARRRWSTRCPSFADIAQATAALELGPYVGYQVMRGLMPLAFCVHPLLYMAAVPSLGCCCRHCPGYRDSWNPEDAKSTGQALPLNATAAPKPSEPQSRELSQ

[7] = Metabolic stability in human serum assessed as compound remaining at 0.1 mg after 6 hrs by HPLC analysis; format: ADME, cell-free; settings: read-out: Stability
How it was run: (§2)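 0.1 mg compound in water was mixed with human blood serum and RPMI-1640 medium (1:3 serum:medium) and incubated at 37 °C for 0−24 h. Remaining intact nucleotide was quantified from the change in its HPLC peak integration over time.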

Homo sapiens = species: Homo sapiens; test: Selectivity ratio of EC50 for human GFP-tagged P2Y11R to EC50 for human GFP-tagged P2Y1R
How it was run: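 1321N1 astrocytoma cells stably expressing human P2Y1-GFP or P2Y11-GFP were loaded with 2 μM fura-2 AM plus 0.02% pluronic acid in HEPES-buffered saline pH 7.4 for 30 min at 37 °C. They were then superfused at 37 °C with graded agonist concentrations. [Ca2+]i was read as the F340/F380 ratio (510 nm emission) in GFP-positive cells, at least 40 cells per point. EC50 came from concentration–response curves, n = 3.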

[8] = molecular target: P2Y purinoceptor 12 (Rattus norvegicus) (UniProt Q9EPX4); test: Agonist activity at P2Y12R in rat PC12 cells assessed as decrease in FeSO4-induced ROS formation at 0.04 to 100 uM after 1 hr by DCFH-DA staining-based fluorometric analysis in presence of P2Y12R antagonist 2-MeS-AMP; format: cell-based; settings: PC-12
Sequence of P2Y purinoceptor 12 (Rattus norvegicus) (Q9EPX4 whole entry): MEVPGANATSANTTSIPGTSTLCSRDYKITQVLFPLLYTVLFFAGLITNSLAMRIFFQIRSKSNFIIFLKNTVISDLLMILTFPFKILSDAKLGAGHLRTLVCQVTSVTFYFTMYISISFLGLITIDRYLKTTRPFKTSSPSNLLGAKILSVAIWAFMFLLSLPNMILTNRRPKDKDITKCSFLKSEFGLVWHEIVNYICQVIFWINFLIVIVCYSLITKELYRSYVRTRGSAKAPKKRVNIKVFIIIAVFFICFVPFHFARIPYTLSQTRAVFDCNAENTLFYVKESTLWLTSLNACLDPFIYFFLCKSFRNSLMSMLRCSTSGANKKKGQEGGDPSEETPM
How it was run: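 PC12 cells seeded 24 h in DMEM, pretreated with 50 μM 2-MeS-AMP for 20 min, then loaded with DCFH-DA (stock 2 mg/mL in ethanol, diluted 100-fold in PBS) for 20 min and washed. Test agent added at 0.04−100 μM final. Oxidation started with FeSO4 at 0.16 μM final. Incubated 1 h at 37 °C, fluorescence read at 485/530 nm. Inhibition of ROS compared with control lacking antagonist.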

[9] = Half life in human serum at 0.1 mg after 6 hrs by HPLC analysis; format: ADME, cell-free; how it was run: as §2
[10] = Neuroprotective activity in rat primary cortical neurons assessed as decrease in FeSO4-induced oxidative stress measured cell viability after 24 hrs by MTT assay; format: functional, cell-based; settings: Cerebral cortex neuron; how it was run: as §1
PC-12 [11] = test: Antioxidant activity in rat PC12 cells assessed as inhibition of Fe2+-induced ROS production at 100 uM after 1 hr by DCFH-DA staining-based fluorometric analysis relative to control; format: functional; settings: PC-12, 1 h
How it was run: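 PC12 cells in DMEM were seeded 24 h, loaded 20 min with diluted DCFH-DA and washed. Nucleotides were then added at 0.2−200 μM final. Oxidation was started with FeSO4 at 0.16 μM final and plates were incubated 1 h at 37 °C. DCF fluorescence was read at 485/530 nm, and percent inhibition of ROS was taken against untreated oxidized control.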

[12] = Antioxidant activity assessed as inhibiton of Fe2+-induced Fenton reaction-mediated hydroxyl radical formation from H2O2 relative to ATP; format: functional
How it was run: (§3)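 Fe(II)-H2O2 hydroxyl radical assay read by ESR with DMPO spin trap. Ammonium iron(II) sulfate (1 mM, stock) was added to 5−500 μM test compound, then 1 mM Tris pH 7.4. After 30 s mixing, DMPO then H2O2 were added. Final pH 7.2−7.4, 100 μL total, room temperature. Spectrum recorded 150 s after H2O2. IC50 given as mean ± SD of three experiments.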

[13] = Antioxidant activity assessed as inhibiton of Fe2+-induced Fenton reaction-mediated hydroxyl radical formation from H2O2 relative to trolox; format: functional; how it was run: as §3
P2Y purinoceptor 1 [14] = molecular target: P2Y purinoceptor 1 (Rattus norvegicus, UniProt P49651); test: Agonist activity at rat brain P2Y1R transfected in HEK293 cells assessed as induction of intracellular calcium mobilization by fluorescence assay; format: functional, cell-based
Sequence of P2Y purinoceptor 1 (Rattus norvegicus, UniProt P49651) (P49651 whole entry): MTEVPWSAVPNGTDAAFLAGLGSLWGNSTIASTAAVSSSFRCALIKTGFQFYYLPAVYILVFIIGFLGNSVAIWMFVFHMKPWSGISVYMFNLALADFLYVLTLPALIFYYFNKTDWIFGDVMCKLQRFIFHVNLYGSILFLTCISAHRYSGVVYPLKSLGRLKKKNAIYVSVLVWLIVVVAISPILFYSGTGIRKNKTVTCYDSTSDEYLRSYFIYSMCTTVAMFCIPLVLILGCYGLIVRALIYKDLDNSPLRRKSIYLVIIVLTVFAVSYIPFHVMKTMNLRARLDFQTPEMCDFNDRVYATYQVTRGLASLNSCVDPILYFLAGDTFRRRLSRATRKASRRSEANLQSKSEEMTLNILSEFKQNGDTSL

[15] = Rattus norvegicus, PC-12, 1 h, read-out: IC50

SMILES	IC50 [1]	IC50 (PC-12 [2]; [15])	IC50 [3]	EC50 (P2Y purinoceptor 1 [4])	EC50 (P2Y purinoceptor 11; read-out: EC50)	also measured
Cc1c(C)c2c(c(C)c1O)CCC(C)(C(=O)O)O2 (stereo not given) [TROLOX]	18 µM	20000 nM				
Nc1ncnc2c1ncn2[C@@H]1O[C@H](COP(=O)(O)OP(=O)(O)OP(=O)(O)OP(=O)(O)OP(=O)(O)OC[C@H]2O[C@@H](n3cnc4c(N)ncnc43)[C@H](O)[C@@H]2O)[C@@H](O)[C@H]1O	> 60 µM	29000 nM	75 µM	760 nM		
O=C(O)CN(CCN(CC(=O)O)CC(=O)O)CC(=O)O [EDETIC ACID]			54 µM			
BP(=O)(OC[C@H]1O[C@@H](n2cnc3c(N)nc(Cl)nc32)[C@H](O)[C@@H]1O)OP(=O)(O)O (stereo not given in full)						Activity (PC-12 [5]): Non-toxic
B[P@@](=O)(OC[C@H]1O[C@@H](n2cnc3c(N)nc(Cl)nc32)[C@H](O)[C@@H]1O)OP(=O)(O)O	40 µM	80 nM	175 µM	7 nM	3680 nM	Activity [6]: < 60%; remaining at 6 h [7]: 53%; Ratio EC50 (Homo sapiens): < 530; Activity [8]: inactive; half-life [9]: 420 min; EC50 [10]: 170 nM
B[P@@](=O)(OC[C@H]1O[C@@H](n2cnc3c(N)nc(Cl)nc32)[C@H](O)[C@@H]1O)OP(=O)(O)C(Cl)(Cl)P(=O)(O)O	24 µM	180 nM	131 µM	150 nM	1400 nM	
Nc1ncnc2c1ncn2[C@@H]1O[C@H](COP(=O)(O)OP(=O)(O)OP(=O)(O)O)[C@@H](O)[C@H]1O [ADENOSINE TRIPHOSPHATE]	60 µM		> 500 µM			inhibition at 100 µM (PC-12 [11]): 45%; IC50 (PC-12 [2]; pc-12): Not Active
Nc1ncnc2c1ncn2[C@@H]1O[C@H](COP(=O)(O)OP(=O)(O)O)[C@@H](O)[C@H]1O [ADENOSINE DIPHOSPHATE]	30 µM	21000 nM	170 µM	24 nM	1700 nM	remaining at 6 h [7]: 32%
B[P@](=O)(OC[C@H]1O[C@@H](n2cnc3c(N)nc(Cl)nc32)[C@H](O)[C@@H]1O)OP(=O)(O)C(Cl)(Cl)P(=O)(O)O	27 µM	190 nM	60 µM	950 nM	130 nM	
Nc1ncnc2c1ncn2[C@@H]1O[C@H](COP(=O)(O)OP(=O)(O)OP(O)(O)=S)[C@@H](O)[C@H]1O						fold change (FC) [12]: 100; fold change (FC) [13]: 20
[BH3-]P(=O)(OC[C@H]1O[C@@H](n2cnc3c(N)ncnc32)[C@H](O)[C@@H]1O)OP(=O)([O-])OP(=O)([O-])OP(=O)([O-])OP(=O)([O-])OC[C@H]1O[C@@H](n2cnc3c(N)ncnc32)[C@H](O)[C@@H]1O.[Na+].[Na+].[Na+].[Na+].[Na+] (stereo not given in full)						Activity (PC-12 [5]): Non-toxic
B[P@](=O)(OC[C@H]1O[C@@H](n2cnc3c(N)ncnc32)[C@H](O)[C@@H]1O)OP(=O)(O)OP(=O)(O)OP(=O)(O)OP(=O)(O)OC[C@H]1O[C@@H](n2cnc3c(N)ncnc32)[C@H](O)[C@@H]1O	> 60 µM	1200 nM	47 µM	3000 nM		EC50 (P2Y purinoceptor 11; 1321-n1): Not Active
B[P@](=O)(OC[C@H]1O[C@@H](n2cnc3c(N)nc(Cl)nc32)[C@H](O)[C@@H]1O)OP(=O)(O)OP(=O)(O)O	24 µM	2600 nM	36 µM	2500 nM		
B[P@](=O)(OC[C@H]1O[C@@H](n2cnc3c(N)nc(Cl)nc32)[C@H](O)[C@@H]1O)OP(=O)(O)O	39 µM	200 nM	120 µM	600 nM	1000 nM	Ratio EC50 (Homo sapiens): < 530; EC50 [10]: 400 nM
[BH3-][P@@](=O)(OC[C@H]1O[C@@H](n2cnc3c(N)ncnc32)[C@H](O)[C@@H]1O)OP(=O)([O-])[O-].[Na+].[Na+].[Na+]	26 µM	1000 nM	47 µM	300 nM		EC50 (P2Y purinoceptor 11; 1321-n1): Not Active; remaining at 6 h [7]: 56%
BP(=O)(OP(=O)(O)OP(=O)(O)OC[C@H]1O[C@@H](n2cnc3c(N)ncnc32)[C@H](O)[C@@H]1O)OP(=O)(O)OP(=O)(O)OC[C@H]1O[C@@H](n2cnc3c(N)ncnc32)[C@H](O)[C@@H]1O	61 µM	5000 nM	161 µM	1200 nM		
B[P@@](=O)(OC[C@H]1O[C@@H](n2cnc3c(N)nc(Cl)nc32)[C@H](O)[C@@H]1O)OP(=O)(O)OP(=O)(O)O	23 µM	1000 nM	66 µM	74 nM		EC50 (P2Y purinoceptor 1 [14]): 4.5 nM
[BH3-]P(=O)(OC[C@H]1O[C@@H](n2cnc3c(N)nc(Cl)nc32)[C@H](O)[C@@H]1O)OP(=O)([O-])C(Cl)(Cl)P(=O)([O-])[O-].[Na+].[Na+].[Na+].[Na+] (stereo not given in full)						Activity (PC-12 [5]): Non-toxic
B[P@@](=O)(OC[C@H]1O[C@@H](n2cnc3c(N)ncnc32)[C@H](O)[C@@H]1O)OP(=O)(O)OP(=O)(O)OP(=O)(O)OP(=O)(O)OC[C@H]1O[C@@H](n2cnc3c(N)ncnc32)[C@H](O)[C@@H]1O	> 60 µM	400 nM	59 µM	200 nM		EC50 (P2Y purinoceptor 11; 1321-n1): Not Active
B[P@](=O)(OC[C@H]1O[C@@H](n2cnc3c(N)ncnc32)[C@H](O)[C@@H]1O)OP(=O)(O)O	24 µM	1000 nM	41 µM	13000 nM	2900 nM	
CSc1nc(N)c2ncn([C@@H]3O[C@H](COP(=O)(O)OP(=O)(O)O)[C@H](O)[C@H]3OC(=O)c3ccccc3)c2n1					1500 nM	
